Among all 300,000 compounds or so, about 4,400 (1.5%) were called active.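 How the source made its calls: active means mean inhibition across valid replicates above about 55% (limit read from the data); inconclusive means mean below that limit but half or more replicates reach it; inactive means mean below it, under half of replicates reach it.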 For the sample, actives were picked, then their nearest neighbours and some compounds at random.

This assay can be described thus: Trypanosoma cruzi replication blockers in host cells – luminescence, NIH3T3 host cells, primary screen (AID 1885).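 Further: signal also drops with host cell toxicity which is not excluded here; 0% = plate median of DMSO wells and 100% = zero luminescence signal.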 Conditions: T. cruzi beta-gal in NIH3T3, luminescence, 90 h; stronger effect = higher value; concentration not given here. The procedure, abridged: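 Assay system: NIH/3T3 host cells with β-galactosidase reporter T. cruzi; input: 5,000 host fibroblasts per well; compound: single 50 nL compound addition per well in DMSO; timing: ≥90 h infection period, 3 h prior cell attachment; measured by: GalScreen β-gal luminescence, detergent lysis, 60 min; evaluation: percent inhibition of parasite-derived β-gal signal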
As to `O=C(O)CN1CCN(C(c2ccccc2)c2ccccc2)CC1`, the inhibition was -9.78% (inactive).
With `Cc1ccc(N2CC(C(=O)Nc3cc(Cl)ccc3-n3cncn3)CC2=O)cc1` (centres undefined) the figure was -5.75% (inactive); with `Oc1ccc(/C=N/NC2=NCCCCC2)c(O)c1`, -40.4% (inactive); with `CCN(CC)CCN(C(=O)c1cccc([N+](=O)[O-])c1)c1nc2ccc(OC)cc2s1`, 55.5% (active).
As to `CN1CCC(=NNC(=O)c2ccc(N(Cc3ccc(Cl)cc3)S(C)(=O)=O)cc2)CC1`, the inhibition is 8.52% (inactive).
With `Fc1cc(Br)ccc1NC(=S)Nc1cccnc1` the figure was -15.3% (inactive).
With `CN1CCN(CC(=O)C23CC4CC(CC(C4)C2)C3)CC1` the figure was 56.4% (active); with `NC(N)=N/N=C/c1ccc(Cl)c([N+](=O)[O-])c1`, 60.6% (active).
Next, `CCN1CCN(CCNC(=O)c2ccc3c(c2)NC(=O)/C(=C\c2ccc(OC)c(OC)c2)S3)CC1`: 11.8% (inactive).
Turning to `COc1ccc(N=Cc2c(O)[nH]c3ccccc23)cc1OC`, the inhibition is -17.8% (inactive).
For `CCOc1ccc(NC(=O)CN(C)C(=O)c2c(C)noc2C)cc1OCC`, the inhibition was 0.476% (inactive).
With `CCCC1(C(=O)OCC)NC(c2ccc(N(C)C)cc2)C2C(=O)N(c3ccc4c(c3)OCCO4)C(=O)C21` (centres undefined) the figure was -15% (inactive); with `COc1cccc(NC(=O)CN(C)C(=O)CSCc2nc3scc(-c4cccs4)c3c(=O)[nH]2)c1`, -4.78% (inactive).
Next, `COc1ccc(OC)c(C(c2nnnn2C(C)(C)C)N2CCc3ccccc3C2)c1` (centres undefined): 63.1% (active); `CC(OC(=O)C1CC(=O)N(Cc2ccccc2)C1)C(=O)Nc1ccccc1[N+](=O)[O-]` (centres undefined): -2.86% (inactive).
With `COc1cc(Br)c(-c2sc(Nc3ccccc3)n[n+]2-c2ccccc2)cc1OC` the figure was 0.144% (inactive); with `COc1nc(N=C(N)N)nc2c(C)cccc12`, 44.2% (inactive); with `O=C(CCCCCn1c(=S)[nH]c2cc3c(cc2c1=O)OCO3)N1CCN(c2ccc(F)cc2)CC1`, 7.91% (inactive).
As for `O=[N+]([O-])c1ccc2oc(-c3cccc(O)c3)nc2c1`, the inhibition was -23.1% (inactive).
With `CC(NC(=O)c1cc2cc(Cl)ccc2oc1=N)c1ccccc1` (centres undefined) the figure was -3.32% (inactive); with `CCN(CC)C(=O)CSC1c2ccccc2C(=O)N1c1ccccc1` (centres undefined), -17.2% (inactive).
Next, `COc1ccc(CN2CC[C@H]3C=CC[C@@H](C(=O)N4CCOCC4)[C@H]3C2=O)cc1OC`: 0.915% (inactive); `CN(C)CCCCCN(C)Cc1cc2ccccc2o1`: 69.5% (active); `CCCCCCCCCCCCN1[C@@H](CC(C)=O)c2cc(F)cc(F)c2S1(=O)=O`: 39.5% (inactive).
With `COc1ccc(NC(=O)CSc2nc(NS(=O)(=O)c3ccc(C)cc3)cc(=O)[nH]2)cc1` the figure was 7.86% (inactive).
`Cc1ccc(C(=O)NCC(=O)OCc2nnc(-c3ccccc3)o2)cc1`: the inhibition is 0.567% (inactive).
Next, `Cc1ccc(OCCNC(=O)CCNS(=O)(=O)c2ccc(Br)cc2)cc1`: -1.12% (inactive).
With `Cc1ccc(C(=O)NNC(=O)c2ccncc2)cc1S(=O)(=O)N1CCCCC1` the figure was -3.57% (inactive); with `COCCn1cnc2c1c(=O)n(Cc1ccc(Br)cc1)c(=O)n2Cc1ccccc1`, 19.6% (inactive); with `O=C(CSc1ccccn1)N1CCN(S(=O)(=O)c2ccc(Cl)cc2)CC1`, -3.29% (inactive).
With `S=C(Nc1cccc(Br)c1)N1CCn2cccc2C1c1cccnc1` (centres undefined) the figure was 72.8% (active); with `COc1ccc(C(=NN)c2ccc(OC)cc2)cc1`, -17.9% (inactive).
With `COc1ccc(NC(=O)CCS(=O)(=O)c2cc3c(cc2Cl)NC(=O)CO3)cc1OC`, the inhibition is 1.37% (inactive).
Next, `COc1ccccc1C(=O)NC(=O)COC(=O)C1CC1`: 5.64% (inactive); `COc1ccc2c(CC(=O)OCC(=O)Nc3ccccc3[N+](=O)[O-])coc2c1`: 16.9% (inactive); `CCC(C)(C)n1nnnc1C(c1cccs1)N1CCN(c2nc3ccccc3s2)CC1` (centres undefined): 66.6% (active).
With `COc1cccc(C(=O)Nc2cc3c(cc2Br)OCCCO3)c1` the figure was 11.1% (inactive); with `Cc1ccccc1NC(=O)NCC1CCN(Cc2cccc(Cl)c2)CC1`, 57.5% (active).
With `O=C(CN1CCCCCC1)Nc1ccc(S(=O)(=O)N2CCCCC2)cc1` the figure was -0.319% (inactive).
As for `CC(=O)c1sc(N/N=C/c2ccc(C(C)C)cc2)nc1C`, the inhibition was 65.4% (active).
For `Cc1cc(C(=O)N/N=C/c2cc([N+](=O)[O-])cc(C)c2O)n[nH]1`, the inhibition is -40.2% (inactive).
With `COc1ccc(CNC(=O)C(=O)N2CCC3(CC2)OCCN3S(=O)(=O)c2ccc(C)cc2)cc1`, the inhibition was -4.09% (inactive).
Next, `Cc1occc1C(=O)NC1CCCN(Cc2ccc(CC(C)C)cc2)C1` (centres undefined): 57.7% (active).
With `Cc1cc(C)c(S(=O)(=O)N2CCCC2CNC(=O)c2ccc3c(c2)OCO3)c(C)c1` (centres undefined) the figure was -2.11% (inactive).
Consider `FC(F)(F)c1cccc(-c2nc(COc3ccc(Cl)cc3Cl)no2)c1`, for which the inhibition was 1.05% (inactive).
With `CC(=O)c1cccc(CN2CCC(CO)(Cc3ccccc3)CC2)c1` the figure was 11.2% (inactive).
As to `CCOc1ccc(N(C)Cc2cc(=O)oc3ccc(OC)cc23)cc1`, the inhibition is 79.2% (active).
Next, `COc1cccc(COC(=O)C2CCN(S(=O)(=O)c3ccc(Cl)cc3)CC2)c1OC`: -3.47% (inactive); `CCN1C(=O)[C@H]2[C@@H](c3ccc(-c4ccc(F)cc4)cc3)N[C@@](Cc3ccccc3)(C(=O)OC)[C@H]2C1=O`: 41.5% (inactive); `O=C(NCc1ccccc1)C1=C[C@@H](c2ccc(C(F)(F)F)cc2)C[C@@H](OCc2ccc(CO)cc2)O1`: 63% (active).
Take `CCOc1ccc(/C=N/NC(N)=S)cc1`: the inhibition is 15.1% (inactive).
With `Cc1ccc(NC(=O)/C(=C/c2ccc([N+](=O)[O-])cc2)NC(=O)c2ccccc2)cc1` the figure was 1.7% (inactive); with `CCn1cc(/C=C(\NC(=O)c2ccc(C)cc2)C(=O)NCCN2CCOCC2)c2ccccc21`, -0.43% (inactive); with `COc1ccc(S(=O)(=O)N2CCOC23CCN(S(=O)(=O)c2ccc([N+](=O)[O-])cc2)CC3)cc1`, 61.5% (active).
Next, `CC(=O)Nc1ccc(NC(=O)CSC2=NS(=O)(=O)c3ccccc3N2)cc1`: 0.486% (inactive).
Next, `CN1CCN(c2ccc(S(=O)(=O)Nc3ccccc3)cc2[N+](=O)[O-])CC1`: 18.5% (inactive).
Take `c1ccc2c(c1)C(=NC1CCCCC1)NC2=NC1CCCCC1`: the inhibition was 55.5% (active).
With `Cc1cc(-n2nc(C)cc2C)n2nc(C)c(-c3ccccc3)c2n1` the figure was 14.4% (inactive); with `COc1ccc(C(CNC(=O)c2cccc(NS(=O)(=O)c3ccc(C)c(F)c3)c2)N2CCCC2)cc1` (centres undefined), -13.1% (inactive); with `O=C(COC(=O)c1ccc([N+](=O)[O-])cc1Cl)NC(=O)c1ccccc1`, -9.49% (inactive).
Consider `O=C1CC(Sc2ncn[nH]2)C(=O)N1c1ccccc1` (centres undefined), for which the inhibition is 23.3% (inactive).
Next, `OC(CNCC1CCCO1)Cn1c2ccc(Br)cc2c2cc(Br)ccc21` (centres undefined): 55.2% (active); `O=C1N[C@@H](Cc2ccccc2)C(=O)N2[C@H]1C[C@]1(Br)c3ccccc3N(S(=O)(=O)c3ccccc3)[C@H]21`: -12.8% (inactive).
Next, `COc1cc(C(=O)OCC(=O)N(CC(C)C)C2CCS(=O)(=O)C2)ccc1OCC(C)C` (centres undefined): 1.65% (inactive).
Next, `O=C(N/N=C/c1sc(N2CCCCC2)nc1-c1cccs1)c1cccnc1`: 65% (active).
Take `S=C(Nc1ccc(Br)cc1)NC1CCN(Cc2ccccc2)CC1`: the inhibition is 42% (inactive).
With `O=c1[nH]c(CCl)nc2cc(-c3ccc(Cl)cc3)sc12` the figure was 55.8% (active); with `Cc1ccc(S(=O)(=O)NCCC(=O)NC2CCN(Cc3ccccc3)CC2)cc1`, 38% (inactive); with `O=C(OCC(=O)N1CCCC1=O)c1cc(S(=O)(=O)N2CCOCC2)ccc1Cl`, -8.41% (inactive).
With `O=C(O)C1C2C=CC(C2)C1C(=O)NCc1ccccc1` (centres undefined) the figure was -11.6% (inactive); with `Clc1ccc(C[n+]2cc(-c3ccccc3)n3c2CCC3)cc1`, 27.8% (inactive); with `O=C(CCC(=O)c1cccs1)Nc1nc2ccccc2s1`, -3.43% (inactive).
Next, `COc1ccc(N(CC(=O)Nc2cccc3ccccc23)S(C)(=O)=O)c(OC)c1`: -7.06% (inactive); `CC(Oc1ccccc1[N+](=O)[O-])C(=O)N/N=C/c1ccoc1` (centres undefined): -8.31% (inactive); `CN(C)CCOc1ccc(Cl)cc1C(C)(C)C`: 57.6% (active).
As for `CN(CC(=O)Nc1ccc(F)cc1)CC(=O)Nc1ccc(Cl)c(S(=O)(=O)N2CCOCC2)c1`, the inhibition was -1.87% (inactive).
With `Cc1cc2nc3n(c2cc1C)CC1CC(C(=O)NCCC(C)C)N(C)C31` (centres undefined) the figure was -2.62% (inactive); with `O=C(Cc1c(F)cccc1Cl)Nc1ncc([N+](=O)[O-])s1`, 50.4% (inactive); with `COc1ccccc1CN1CCN(Cc2cc(OC)c(OC)cc2OC)CC1`, 25.3% (inactive).
With `CCOC(=O)/C(=C\c1ccc([N+](=O)[O-])cc1)C(=O)c1cc(C(C)=O)c(Nc2ccccc2)s1` the figure was 55.8% (active); with `CC1CCCCN1S(=O)(=O)c1ccc(C(=O)Nc2nnc(-c3cccs3)o2)cc1` (centres undefined), 43.1% (inactive).
With `COc1ccc(-c2oc(/N=C/N3CCCC3)c(C#N)c2-c2ccc(OC)cc2)cc1` the figure was 57.6% (active); with `Fc1ccccc1N=C1Nc2cccc3cccc1c23`, -4.12% (inactive); with `O=C(COc1ccc2ccc(=O)oc2c1)NCC(O)c1ccccc1` (centres undefined), -12.4% (inactive).
Take `O=C(NCc1ccncc1)c1ccc(NS(=O)(=O)c2cccc([N+](=O)[O-])c2)cc1`: the inhibition is -11.6% (inactive).
Next, `Cc1ccc(OCCNC(=O)CNC(=O)c2ccc(C)c(C)c2)cc1`: -2.75% (inactive).
In the case of `CCOc1ccc(-c2cc(C(=O)N/N=C/c3ccc(O)cc3)c3ccccc3n2)cc1`, the inhibition is 18.7% (inactive).
With `COc1ccc(C(C)=O)cc1COc1ccc(Cl)c(C)c1` the figure was 14.6% (inactive).
Next, `O=C(NCc1ccncc1)NC12CC3CC(CC(C3)C1)C2`: -15.8% (inactive).
